# Assay results as given in ChEMBL document CHEMBL3739411, “Cytotoxic Illudane Sesquiterpenes from the Fungus Granulobasidium vellereum (Ellis and Cragin) Jülich” (J Nat Prod, 2015).
# Tests used:
# [1] = Cytotoxicity against human HuH7 cells assessed as viable cells after 6 days by XTT assay; type: functional; settings: Huh-7, 144 h
# Summary of the method: (§1)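 Cells seeded at 2 × 10⁴ cells/well in 96-well plates; test substances added next day in duplicate. CC50 is the concentration giving 50% viability relative to untreated control cells. Positive control included.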
# MT4 = test: Cytotoxicity against human MT4 cells assessed as viable cells after 6 days by XTT assay; type: functional; settings: MT4, 144 h; summary of the method: as §1
# [2] = Half life of the compound in phosphate buffer at pH 5.4 in presence of cysteine; type: ADME; settings: phosphate buffer with cysteine
# [3] = Half life of the compound in aqueous HCl; type: physicochemical
# Summary of the method: (§2)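 Compound dissolved in 2 M HCl at room temperature; reaction followed spectrophotometrically at 318 nm and by LC-HRESIMS. First-order rate constant k (min⁻¹) and t1/2 (min) derived from the decay.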
# [4] = Chemical reactivity of the compound in aqueous HCl assessed as reaction rate; type: physicochemical; settings: buffer; summary of the method: as §2
# [5] = Drug level in phosphate buffer treated with (3S,7R)-Illudin M at pH 5.4 in presence of cysteine; type: physicochemical
# Summary of the method: (§3)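 Compound was incubated with L-cysteine in 50 mM buffer at pH 5.4 at room temperature. The reaction was followed for 3 h by UV absorbance at 318 nm and by LC-HRESIMS (C18, 10−90% aqueous MeCN gradient). Reaction half-life was taken from the time course.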
# [6] = Drug level in phosphate buffer treated with (3S,7S)-Illudin M at pH 5.4 in presence of cysteine; type: physicochemical; summary of the method: as §3
SMILES,CC50 [1],CC50 (MT4),half-life [3],K [4],also measured
COc1nc(N)nc2c1ncn2[C@@H]1O[C@H](COP(=O)(N[C@H](C)C(=O)OCC(C)(C)C)Oc2ccc3ccccc3c2)[C@@H](O)[C@@]1(C)O (stereo partly drawn),3 µM,3 µM,–,–,–
CC1=C2C(=CC(C)(C)[C@H]2O)C(=O)[C@@](C)(O)C12CC2,1.3 µM,0.12 µM,170 min,4.1 ×10⁻³ /min,half-life [2]: 27 min
CC1=C2C(=CC(C)(C)[C@@H]2O)C(=O)[C@@](C)(O)C12CC2,0.38 µM,0.014 µM,38 min,12 ×10⁻³ /min,half-life [2]: 5.6 min
Cc1c(O)c2c(c(C)c1CCO)[C@H](O)C(C)(C)[C@@H]2SC[C@H](N)C(=O)O,–,–,–,–,Drug metabolism [5]: metabolite_detected
Cc1c(O)c2c(c(C)c1CCO)[C@@H](O)C(C)(C)[C@H]2SC[C@H](N)C(=O)O,–,–,–,–,Drug metabolism [6]: metabolite_detected
CC1(C)C=C2C=C(CO)C3(CC3)[C@](C)(O)[C@H]2C1,240 µM,110 µM,–,–,–
CC1=CC2=C[C@@](C)(CO)C[C@@H]2[C@@](C)(O)C12CC2,> 400 µM,> 400 µM,–,–,–
Cc1c(O)c2c(c(C)c1CCO)[C@H](O)C(C)(C)[C@H]2SC[C@H](N)C(=O)O,–,–,–,–,Drug metabolism [5]: metabolite_detected
CC1=C2C(=CC(C)(C)[C@@H]2O)C(=O)[C@](C)(O)C12CC2 [ILLUDIN M],–,–,147 min,4.7 ×10⁻³ /min,–
CC1=C2C(=C[C@@](C)(CO)[C@@H]2O)C(=O)[C@@](C)(O)C12CC2,0.098 µM,0.023 µM,–,–,–
